A selection: hits, their analogues and other compounds. The true share with any hit is near 2.3%.
TRPC6 inh – mouse TRPC6 channel inhibition. Q61143. HEK293-TRPC6, membrane potential dye, ACh-evoked depolarization; active compounds read low. B-score at 10 µM. actives 1.1% (n = 310,000). AID 2553;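 active = B-score under library mean minus 3 SD, initial fluorescence not abnormally high, positive integrated signal ratio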;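 also: B-score derived from integrated fluorescence ratio over the kinetic read; more negative B-score means stronger inhibition of depolarization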
TRPC4 inh – inhibitors of mouse TRPC4 channel; B-score at 10 µM; HEK293 TRPC4beta/mu-opioid, DAMGO-evoked Fluo4 calcium flux; active compounds read low; actives 0.39% (n = 300,000);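 active = B-score over 3 SD under the library average, no early fluorescence shift, positive overall ratio signal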
Target sequence (Q9QUQ5 whole entry, looked up): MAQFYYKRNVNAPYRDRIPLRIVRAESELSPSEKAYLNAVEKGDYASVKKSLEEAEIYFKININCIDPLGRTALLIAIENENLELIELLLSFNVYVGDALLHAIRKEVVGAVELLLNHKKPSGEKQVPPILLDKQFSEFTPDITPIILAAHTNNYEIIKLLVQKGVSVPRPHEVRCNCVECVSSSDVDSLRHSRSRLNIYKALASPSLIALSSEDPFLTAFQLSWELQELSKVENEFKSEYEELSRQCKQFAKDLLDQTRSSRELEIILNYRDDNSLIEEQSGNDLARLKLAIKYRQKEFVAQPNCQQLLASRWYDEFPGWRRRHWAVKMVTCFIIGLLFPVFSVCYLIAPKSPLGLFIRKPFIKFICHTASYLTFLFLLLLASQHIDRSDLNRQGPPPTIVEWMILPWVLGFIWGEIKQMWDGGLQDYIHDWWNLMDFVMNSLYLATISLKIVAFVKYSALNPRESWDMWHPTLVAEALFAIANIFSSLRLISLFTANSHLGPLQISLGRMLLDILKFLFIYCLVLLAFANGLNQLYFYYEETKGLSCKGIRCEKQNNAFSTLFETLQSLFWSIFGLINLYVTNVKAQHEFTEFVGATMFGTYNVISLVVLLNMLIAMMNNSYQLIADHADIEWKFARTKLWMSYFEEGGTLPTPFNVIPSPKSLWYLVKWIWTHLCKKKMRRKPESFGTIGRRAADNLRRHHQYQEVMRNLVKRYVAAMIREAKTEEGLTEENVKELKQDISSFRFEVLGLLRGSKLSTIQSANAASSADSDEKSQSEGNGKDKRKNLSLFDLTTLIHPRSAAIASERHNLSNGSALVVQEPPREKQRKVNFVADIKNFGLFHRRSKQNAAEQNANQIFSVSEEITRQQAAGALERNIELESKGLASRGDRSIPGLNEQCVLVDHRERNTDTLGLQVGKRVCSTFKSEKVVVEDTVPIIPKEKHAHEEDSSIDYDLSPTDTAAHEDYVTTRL
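Assay system – HEK293 line stably carrying TRPC4beta and mu-opioid receptor · Doses – single dose · Detection – Fluo4 calcium-dye fluorescence, kinetic read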
TRPC6 activator – activators of mouse TRPC6 channel | actives 0.13% (n = 310,000) | Q61143 | HEK293-TRPC6 membrane potential dye fluorescence; active compounds read high | AID 2550 | B-score at 10 µM;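 active = B-score of the integrated fluorescence ratio above library mean plus 3 SD, and starting fluorescence ratio within library mean plus 5 SD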;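 also: higher score means more depolarization so channel activation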
TRPC4 PAM – allosterically enhances the mouse TRPC4 cation channel; HEK293 TRPC4beta/mu-opioid, DAMGO EC20, Fluo-4 Ca2+ flux; active compounds read high; actives 0.42% (n = 310,000); B-score at 10 µM; AID 2227;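 active = B-score of calcium response area above 5 SD of library B-scores, with initial fluorescence ratio within 5 SD of library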;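 also: B-score of integrated fluorescence ratio over time as area under calcium response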
TRPC4 act – TRPC4 (mouse) channel activation. actives 0.49% (n = 310,000). HEK293 TRPC4beta/mu-opioid, Fluo4 calcium fluorescence; active compounds read high. B-score at 10 µM. Q9QUQ5. AID 2237;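 active = B-score above 5 SD of library B-scores, and initial fluorescence ratio not above library mean plus 5 SD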;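 also: positive B-score marks a calcium rise read as TRPC4 activation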
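Material: HEK293 stable line with TRPC4beta plus mu-opioid receptor; technique: Fluo4 calcium-sensitive dye fluorescence, kinetic, 1 Hz baseline; timing: Fluo4 dye loading 45 min at room temperature, 110 s recording; controls: assay buffer as low control, maximal DAMGO as high control; read-out: integrated baseline-normalised fluorescence ratio, converted to per-well B score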
Numbers without * were called inactive.

Results for Cc1ccc2nc(-c3cccnc3)cc(C(=O)Nc3ccc(F)cc3C)c2c1 ?
TRPC6 inh: inactive; TRPC4 inh: inactive; TRPC6 activator: inactive; TRPC4 PAM: inactive; TRPC4 act: inactive

What do the screens show for `CCOC(=O)C1(Cc2cccc(OC)c2)CCN(Cc2ccc(OC)c(O)c2)CC1`?
TRPC6 inh: inactive; TRPC4 inh: -8*; TRPC6 activator: inactive; TRPC4 PAM: inactive; TRPC4 act: inactive

What do the screens show for `CSCCC(NC(=O)c1ccco1)C(=O)N1CCN(Cc2ccccc2)CC1` (stereo not given)?
TRPC6 inh: inactive; TRPC4 inh: inactive; TRPC6 activator: inactive; TRPC4 PAM: inactive; TRPC4 act: inactive

What do the screens show for `CC1CCCCN1CCNC(=O)c1ccc2c(c1)N(Cc1ccccc1F)C(=O)c1ccccc1S2=O` (stereo not given)?
TRPC6 inh: inactive; TRPC4 inh: inactive; TRPC6 activator: inactive; TRPC4 PAM: inactive; TRPC4 act: inactive

What do the screens show for `COc1ccc(-c2cc(C(=O)N3CC(C)CC(C)C3)c3ccccc3n2)cc1` (stereo not given)?
TRPC6 inh: inactive; TRPC4 inh: inactive; TRPC6 activator: inactive; TRPC4 PAM: 18*; TRPC4 act: inactive

What do the screens show for `CCN(CC)S(=O)(=O)c1ccc(NC(=O)Cn2c(=O)oc3ccccc32)cc1`?
TRPC6 inh: inactive; TRPC4 inh: -6*; TRPC6 activator: inactive; TRPC4 PAM: inactive; TRPC4 act: inactive

Results for Cc1ccc2[nH]c3c(=O)n(CCc4cnc[nH]4)cnc3c2c1 ?
TRPC6 inh: inactive; TRPC4 inh: inactive; TRPC6 activator: inactive; TRPC4 PAM: inactive; TRPC4 act: 211*

How did O=c1c2cc(Br)ccc2nc(-c2ccc(Cl)cc2)n1O do in these assays?
TRPC6 inh: inactive; TRPC4 inh: inactive; TRPC6 activator: inactive; TRPC4 PAM: inactive; TRPC4 act: 175*

What do the screens show for `CCOc1ccc(CCNC(=O)c2ccc3c(=O)[nH]c4c(C(=O)NC(C)C)sc(=S)n4c3c2)cc1`?
TRPC6 inh: inactive; TRPC4 inh: inactive; TRPC6 activator: inactive; TRPC4 PAM: 18*; TRPC4 act: inactive

How did CCOc1cccc(CN2CCCC(CCC(=O)NCc3ccccc3F)C2)c1O (stereo not given) do in these assays?
TRPC6 inh: inactive; TRPC4 inh: inactive; TRPC6 activator: inactive; TRPC4 PAM: inactive; TRPC4 act: 56*

Results for CN(C)CCNC(C(=O)Nc1cccc(C(F)(F)F)c1)c1ccccc1 (stereo not given) ?
TRPC6 inh: inactive; TRPC4 inh: inactive; TRPC6 activator: inactive; TRPC4 PAM: inactive; TRPC4 act: inactive

Results for COc1ccc(NC(C)=O)cc1S(=O)(=O)Nc1ccc2c(c1)OCCO2 ?
TRPC6 inh: inactive; TRPC4 inh: inactive; TRPC6 activator: inactive; TRPC4 PAM: inactive; TRPC4 act: inactive

How did COc1ccc(N2CCN(CCCNC(=O)c3ccc(CS(=O)(=O)c4ccc(OC)cc4)o3)CC2)cc1 do in these assays?
TRPC6 inh: inactive; TRPC4 inh: -6*; TRPC6 activator: inactive; TRPC4 PAM: inactive; TRPC4 act: inactive

What do the screens show for `OC1(Cc2ccccc2)CCNCC1`?
TRPC6 inh: inactive; TRPC4 inh: inactive; TRPC6 activator: inactive; TRPC4 PAM: inactive; TRPC4 act: inactive

Results for COc1ccc(C)cc1NC(=O)n1ncc2cc(Cl)ccc21 ?
TRPC6 inh: inactive; TRPC4 inh: inactive; TRPC6 activator: inactive; TRPC4 PAM: inactive; TRPC4 act: inactive

Results for CCn1c(=O)c2sccc2n2c(CCCC(=O)NC3CCN(Cc4ccccc4)CC3)nnc12 ?
TRPC6 inh: inactive; TRPC4 inh: inactive; TRPC6 activator: inactive; TRPC4 PAM: 14*; TRPC4 act: inactive

What do the screens show for `Cc1nc(N2CCCCC2)c(C#N)c(C)c1[N+](=O)[O-]`?
TRPC6 inh: inactive; TRPC4 inh: -5*; TRPC6 activator: inactive; TRPC4 PAM: inactive; TRPC4 act: inactive

What do the screens show for `CN(C)c1ccc(-c2nc3ccccc3n2C)cc1`?
TRPC6 inh: inactive; TRPC4 inh: inactive; TRPC6 activator: inactive; TRPC4 PAM: inactive; TRPC4 act: 46*

What do the screens show for `Cc1ccc(C)c(S(=O)(=O)/N=C2\C=C(NS(=O)(=O)c3ccccc3)C(=O)c3ccccc32)c1`?
TRPC6 inh: inactive; TRPC4 inh: -7*; TRPC6 activator: inactive; TRPC4 PAM: inactive; TRPC4 act: inactive

Results for COc1ccc(C(=O)CCC(=O)Nc2cccc(Cl)c2)cc1 ?
TRPC6 inh: inactive; TRPC4 inh: inactive; TRPC6 activator: inactive; TRPC4 PAM: 18*; TRPC4 act: inactive

What do the screens show for `Cc1cc(C)nc(NC(=O)c2c(F)c(F)c(F)c(C(=O)Nc3cc(C)cc(C)n3)c2F)c1`?
TRPC6 inh: inactive; TRPC4 inh: inactive; TRPC6 activator: inactive; TRPC4 PAM: inactive; TRPC4 act: inactive

How did CCOC(=O)C1CCCN(C(=O)CCCn2nnnc2CN2CCOCC2)C1 (stereo not given) do in these assays?
TRPC6 inh: inactive; TRPC4 inh: inactive; TRPC6 activator: inactive; TRPC4 PAM: 23*; TRPC4 act: inactive

How did O=C(NCCCN1CCOCC1)C1CCN(S(=O)(=O)c2c(Cl)cccc2Cl)CC1 do in these assays?
TRPC6 inh: inactive; TRPC4 inh: inactive; TRPC6 activator: inactive; TRPC4 PAM: 15*; TRPC4 act: inactive

What do the screens show for `CCOc1cc(/C=C(\C#N)C(=O)Nc2cccc(C(=O)O)c2)cc(Br)c1OC(=O)c1ccc(OC)cc1`?
TRPC6 inh: inactive; TRPC4 inh: inactive; TRPC6 activator: inactive; TRPC4 PAM: 22*; TRPC4 act: inactive

What do the screens show for `Cc1ccccc1-c1nc(CN2CCC(C(=O)NCc3cccs3)CC2)c(C)o1`?
TRPC6 inh: inactive; TRPC4 inh: -6*; TRPC6 activator: inactive; TRPC4 PAM: inactive; TRPC4 act: inactive

Results for O=c1c2c(-c3ccccc3)csc2ncn1/N=C/c1ccc(O)c([N+](=O)[O-])c1 ?
TRPC6 inh: inactive; TRPC4 inh: inactive; TRPC6 activator: inactive; TRPC4 PAM: inactive; TRPC4 act: inactive

What do the screens show for `CCOC(=O)C(N)CSC1CC(=O)N(CCc2ccccc2)C1=O` (stereo not given)?
TRPC6 inh: inactive; TRPC4 inh: inactive; TRPC6 activator: inactive; TRPC4 PAM: inactive; TRPC4 act: inactive

Results for CC(=O)N1CCCc2cc(S(=O)(=O)Nc3ccccc3C)ccc21 ?
TRPC6 inh: inactive; TRPC4 inh: inactive; TRPC6 activator: inactive; TRPC4 PAM: inactive; TRPC4 act: inactive

Results for Cc1ccccc1N(C(=O)c1snc(C(N)=O)c1N)C(C(=O)NC1CCCC1)c1ccco1 (stereo not given) ?
TRPC6 inh: inactive; TRPC4 inh: -8*; TRPC6 activator: inactive; TRPC4 PAM: inactive; TRPC4 act: inactive

What do the screens show for `Cc1cnc(NC(=O)C2CC(=O)N(c3cccc(Cl)c3)C2)s1` (stereo not given)?
TRPC6 inh: inactive; TRPC4 inh: inactive; TRPC6 activator: inactive; TRPC4 PAM: inactive; TRPC4 act: inactive

Results for COCCn1nnnc1C(c1cc2ccc(OC)cc2[nH]c1=O)N1CCN(C2CCCCC2)CC1 (stereo not given) ?
TRPC6 inh: inactive; TRPC4 inh: inactive; TRPC6 activator: inactive; TRPC4 PAM: inactive; TRPC4 act: 136*
